Source: ChEMBL document CHEMBL1158632, “Design, synthesis, and antibacterial activity of 2,5-dihydropyrrole formyl hydroxyamino derivatives as novel peptide deformylase inhibitors” (2010)
≈ marks a conversion by molar mass, not a printed value.

Columns and labels:
Assay type in all cases: functional
Staphylococcus aureus [1] = assay: Antibacterial activity against Staphylococcus aureus ATCC 25923 by microbroth dilution technique
Procedure, shortened: (§1)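 Read-out was the minimum inhibitory concentration (MIC), found by broth microdilution.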

Staphylococcus aureus [2] = assay: Antibacterial activity against methicillin-susceptible Staphylococcus aureus ATCC 29213 by microbroth dilution technique; procedure, shortened: as §1
Staphylococcus aureus [3] = assay: Antibacterial activity against methicillin-resistant Staphylococcus aureus ATCC 43300 by microbroth dilution technique
[4] = test system: Staphylococcus epidermidis; assay: Antibacterial activity against Staphylococcus epidermidis ATCC 12228 by microbroth dilution technique; procedure, shortened: as §1
Escherichia coli [5] = assay: Antibacterial activity against Escherichia coli ATCC 25922 by microbroth dilution technique; procedure, shortened: as §1
Escherichia coli [6] = assay: Antibacterial activity against Escherichia coli ATCC 35218 by microbroth dilution technique; procedure, shortened: as §1

| Compound | MIC (Staphylococcus aureus [1]) [mg/L] | MIC (Staphylococcus aureus [2]) [mg/L] | MIC (Staphylococcus aureus [3]) [mg/L] | MIC [4] [mg/L] | MIC (Escherichia coli [5]) [mg/L] | MIC (Escherichia coli [6]) [mg/L] |
| --- | --- | --- | --- | --- | --- | --- |
| CCCC[C@H](CN(O)C=O)C(=O)N1CC=C[C@H]1C(=O)Nc1ccccn1 | 0.125 (≈ 0.347 µM) | 1 (≈ 2.77 µM) | 0.125 (≈ 0.347 µM) | 0.5 (≈ 1.39 µM) | > 64 | 32 (≈ 88.8 µM) |
| CCCC[C@H](CN(O)C=O)C(=O)N1CC=C[C@H]1C(=O)Nc1ccc(F)cn1 | 0.5 (≈ 1.32 µM) | 1 (≈ 2.64 µM) | 0.25 (≈ 0.661 µM) | 0.5 (≈ 1.32 µM) | > 64 | 64 (≈ 169 µM) |
| CCCC[C@H](CN(O)C=O)C(=O)N1CC=C[C@H]1C(=O)Nc1ccc(F)c[n+]1[O-] | 0.5 (≈ 1.27 µM) | 1 (≈ 2.54 µM) | 0.5 (≈ 1.27 µM) | 1 (≈ 2.54 µM) | > 64 | 64 (≈ 162 µM) |
| CCCC[C@H](CN(O)C=O)C(=O)N1CC=C[C@H]1C(=O)Nc1ncc(C)s1 | 0.0625 (≈ 0.164 µM) | 0.25 (≈ 0.657 µM) | 0.125 (≈ 0.329 µM) | 0.25 (≈ 0.657 µM) | 32 (≈ 84.1 µM) | 16 (≈ 42.1 µM) |
| CCCC[C@H](CN(O)C=O)C(=O)N1CC=C[C@H]1C(=O)N1CCOCC1 | > 64 | > 64 | 32 (≈ 90.5 µM) | > 64 | > 64 | > 64 |
| CCCC[C@H](CN(O)C=O)C(=O)N1CC=C[C@H]1C(=O)NC1CC1 | 64 (≈ 198 µM) | 32 (≈ 99 µM) | 2 (≈ 6.18 µM) | 4 (≈ 12.4 µM) | 64 (≈ 198 µM) | 32 (≈ 99 µM) |
| CCCC[C@H](CN(O)C=O)C(=O)N1CC=C[C@H]1C(=O)Nc1ccc(Cl)cc1 | 8 (≈ 20.3 µM) | 2 (≈ 5.08 µM) | 1 (≈ 2.54 µM) | 4 (≈ 10.2 µM) | > 64 | > 64 |
| CCCC[C@H](CN(O)C=O)C(=O)N1CC=C[C@H]1C(=O)Nc1ccccc1Br | 32 (≈ 73 µM) | 4 (≈ 9.13 µM) | 1 (≈ 2.28 µM) | 8 (≈ 18.3 µM) | > 64 | > 64 |
| CCCC[C@H](CN(O)C=O)C(=O)N1CC=C[C@H]1C(=O)Nc1cccc(Br)c1 | 8 (≈ 18.3 µM) | 1 (≈ 2.28 µM) | 0.125 (≈ 0.285 µM) | 1 (≈ 2.28 µM) | 64 (≈ 146 µM) | 16 (≈ 36.5 µM) |
| CCCC[C@H](CN(O)C=O)C(=O)N1CC=C[C@H]1C(=O)Nc1ccc(Br)cc1 | 4 (≈ 9.13 µM) | 1 (≈ 2.28 µM) | 0.5 (≈ 1.14 µM) | 2 (≈ 4.56 µM) | > 64 | > 64 |
| CCCC[C@H](CN(O)C=O)C(=O)N1CC=C[C@H]1C(=O)Nc1ccccc1Cl | 0.5 (≈ 1.27 µM) | 2 (≈ 5.08 µM) | 0.25 (≈ 0.635 µM) | 1 (≈ 2.54 µM) | > 64 | 64 (≈ 162 µM) |
| CCCC[C@H](CN(O)C=O)C(=O)N1CC=C[C@H]1C(=O)Nc1ccc(F)cc1 | 2 (≈ 5.3 µM) | 2 (≈ 5.3 µM) | 1 (≈ 2.65 µM) | 4 (≈ 10.6 µM) | > 64 | 64 (≈ 170 µM) |
| CCCC[C@H](CN(O)C=O)C(=O)N1CC=C[C@H]1C(=O)Nc1ccc([N+](=O)[O-])cc1 | 0.5 (≈ 1.24 µM) | 2 (≈ 4.95 µM) | 0.5 (≈ 1.24 µM) | 0.5 (≈ 1.24 µM) | > 64 | 32 (≈ 79.1 µM) |
| CCCC[C@H](CN(O)C=O)C(=O)N1CC=C[C@H]1C(=O)Nc1ccc(OC)cc1 | 0.5 (≈ 1.28 µM) | 2 (≈ 5.14 µM) | 1 (≈ 2.57 µM) | 2 (≈ 5.14 µM) | > 64 | > 64 |
| CCCC[C@H](CN(O)C=O)C(=O)N1CC=C[C@H]1C(=O)Nc1nnc(C(F)(F)F)s1 | 32 (≈ 73.5 µM) | 16 (≈ 36.7 µM) | 8 (≈ 18.4 µM) | 16 (≈ 36.7 µM) | > 64 | > 64 |
| CCCC[C@H](CN(O)C=O)C(=O)N1CC=C[C@H]1C(=O)N[C@@H](C)c1ccccc1 | 4 (≈ 10.3 µM) | 16 (≈ 41.3 µM) | 8 (≈ 20.6 µM) | 8 (≈ 20.6 µM) | > 64 | > 64 |
| CCCC[C@H](CN(O)C=O)C(=O)N1CC=C[C@H]1C(=O)N[C@H](C)c1ccccc1 | 4 (≈ 10.3 µM) | 16 (≈ 41.3 µM) | 2 (≈ 5.16 µM) | 4 (≈ 10.3 µM) | > 64 | > 64 |
| CCCC[C@H](CN(O)C=O)C(=O)N1CC=C[C@H]1C(=O)Nc1ccccc1 | 4 (≈ 11.1 µM) | 8 (≈ 22.3 µM) | 1 (≈ 2.78 µM) | 2 (≈ 5.56 µM) | > 64 | 64 (≈ 178 µM) |
| CCCC[C@H](CN(O)C=O)C(=O)N1CCC[C@H]1C(=O)Nc1ccc(F)c[n+]1[O-] | 0.25 (≈ 0.631 µM) | 1 (≈ 2.52 µM) | 0.5 (≈ 1.26 µM) | 0.5 (≈ 1.26 µM) | 64 (≈ 161 µM) | 64 (≈ 161 µM) |
| O=C(O)c1cn(C2CC2)c2cc(N3CCNCC3)c(F)cc2c1=O [CIPROFLOXACIN] | 0.5 (≈ 1.51 µM) | 0.5 (≈ 1.51 µM) | 1 (≈ 3.02 µM) | 0.25 (≈ 0.754 µM) | < 0.0312 | < 0.0312 |
| CC(=O)NC[C@H]1CN(c2ccc(N3CCOCC3)c(F)c2)C(=O)O1 [LINEZOLID] | – | – | – | 0.5 (≈ 1.48 µM) | > 64 | > 64 |
| CC1(C)S[C@@H]2[C@H](NC(=O)Cc3ccccc3)C(=O)N2[C@H]1C(=O)O [PENICILLIN G] | 0.0625 (≈ 0.187 µM) | 1 (≈ 2.99 µM) | 64 (≈ 191 µM) | 2 (≈ 5.98 µM) | > 64 | > 64 |
| CN[C@H](CC(C)C)C(=O)N[C@H]1C(=O)N[C@@H](CC(N)=O)C(=O)N[C@H]2C(=O)N[C@H]3C(=O)N[C@H](C(=O)N[C@H](C(=O)O)c4cc(O)cc(O)c4-c4cc3ccc4O)[C@H](O)c3ccc(c(Cl)c3)Oc3cc2cc(c3O[C@@H]2O[C@H](CO)[C@@H](O)[C@H](O)[C@H]2O[C@H]2C[C@](C)(N)[C@H](O)[C@H](C)O2)Oc2ccc(cc2Cl)[C@H]1O [VANCOMYCIN] | – | – | – | – | > 64 | > 64 |
